Calls of active or inactive are those of the source. No cut-off for these calls is given here.
What was measured:
[1] = Stability of compound in pH 7.4 phosphate buffer at 20 uM measured up to 25 mins by UV-VIS spectroscopy; type: physicochemical; details: pH 7.4, 25 min
[2] = tested on: Mus musculus; assay: Antiinflammatory activity in LPS-induced C57BL/6 mouse model of acute lung injury assessed as reduction in total protein levels in BALF at 10 to 20 mg/kg/day, po for 3 days followed by LPS-stimulation measured after 6 hrs; type: functional, organism-based
Procedure, shortened: (§1)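 Male C57BL/6 mice (18–22 g) randomized to four groups. Compound given orally in 0.5% CMC-Na at 10 or 20 mg/kg/day for 3 consecutive days; controls received vehicle. LPS challenge; killed 6 h later. Left-lung BALF (saline 3 × 0.5 mL) centrifuged at 1000 rpm, 10 min, 4 °C: supernatant used for protein and ELISA TNF-α/IL-6, pellet for total cell count. Serum cytokines also measured by ELISA. Wet/dry ratio from middle right lobe dried at 65 °C for 72 h. Lung sections (5 μm) stained with H&E or for CD68 by IHC (citrate antigen retrieval, pH 6.5; DAB detection); n = 3.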

[3] = tested on: Mus musculus; assay: Antiinflammatory activity in LPS-induced C57BL/6 mouse model of acute lung injury assessed as reduction in macrophage infiltration by measuring CD68 expression at 10 to 20 mg/kg/day, po for 3 days followed by LPS-stimulation measured after 6 hrs by immunohistochemistry; type: functional, organism-based; procedure, shortened: as §1
[4] = tested on: Peritoneal macrophage; assay: Antiinflammatory activity in C57BL/6 mouse primary peritoneal macrophages assessed as inhibition of LPS-induced MCP1 mRNA expression preincubated for 30 mins followed by LPS stimulation and measured after 6 hrs by qRT-PCR analysis; type: functional, cell-based
Procedure, shortened: (§2)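 Thioglycollate-elicited peritoneal macrophages (C57BL/6 mice, 3 mL 6% thioglycollate i.p.), harvested by PBS/30 μM EDTA lavage, cultured in RPMI-1640 with 10% FBS at 37 °C, 5% CO2. Pretreatment with compound at graded concentrations for 30 min, then LPS for 6 h. TRIZOL RNA extraction; qRT-PCR with values normalized to β-actin mRNA.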

[5] = tested on: Mus musculus; assay: Antiinflammatory activity in oral dosed LPS-induced C57BL/6 mouse model of acute lung injury assessed as reduction in TNF-alpha mRNA expression in lung tissue after 6 hrs by qRT-PCR analysis; type: functional, organism-based
Procedure, shortened: (§3)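 Male C57BL/6 mice dosed orally with compound (10 or 20 mg/kg/day in 0.5% CMC-Na, 3 days), then LPS challenge. Lungs harvested 6 h later; RNA extracted with TRIZOL and TNF-α, IL-6, ICAM-1, VCAM-1 and MCP-1 mRNA measured by qRT-PCR.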

[6] = tested on: Mus musculus; assay: Antiinflammatory activity in oral dosed LPS-induced C57BL/6 mouse model of acute lung injury assessed as reduction in MCP-1 mRNA expression in lung tissue after 6 hrs by qRT-PCR analysis; type: functional, organism-based; procedure, shortened: as §3
[7] = tested on: Mus musculus; assay: Antiinflammatory activity in LPS-induced C57BL/6 mouse model of acute lung injury assessed as restoration of normal alveolar structure at 10 to 20 mg/kg/day, po for 3 days followed by LPS-stimulation measured after 6 hrs by haematoxylin and eosin staining-based light microscopic analysis; type: functional, organism-based; procedure, shortened: as §1
[8] = tested on: Mus musculus; assay: Antiinflammatory activity in LPS-induced C57BL/6 mouse model of acute lung edema assessed as decrease in lung wet/dry ratio at 20 mg/kg/day, po for 3 days followed by LPS-stimulation measured after 6 hrs; type: functional, organism-based; procedure, shortened: as §1
[9] = species on record: Mus musculus; assay: Inhibition of MAPK in C57BL/6 mouse primary peritoneal macrophages assessed as reduction in P38 phosphorylation at 10 uM preincubated for 30 mins followed by LPS-stimulation measured after 20 mins by Western blot analysis
Procedure, shortened: (§4)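 Peritoneal macrophages pretreated with vehicle (DMSO) or 10 μM compound for 30 min, then 0.5 μg/mL LPS for 20 min. Total protein run on 10% SDS-PAGE and blotted to PVDF. p-JNK/JNK, p-p38/p38 and p-ERK/ERK detected by western blot and quantified by densitometry; n = 3.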

[10] = tested on: Mus musculus; assay: Antiinflammatory activity in oral dosed LPS-induced C57BL/6 mouse model of acute lung injury assessed as reduction in ICAM-1 mRNA expression in lung tissue after 6 hrs by qRT-PCR analysis; type: functional, organism-based; procedure, shortened: as §3
[11] = tested on: Mus musculus; assay: Antiinflammatory activity in LPS-induced C57BL/6 mouse model of acute lung injury assessed as reduction in total cells in BALF at 10 to 20 mg/kg/day, po for 3 days followed by LPS-stimulation measured after 6 hrs by cell counting based method; type: functional, organism-based; procedure, shortened: as §1
[12] = tested on: Mus musculus; assay: Antiinflammatory activity in oral dosed LPS-induced C57BL/6 mouse model of acute lung injury assessed as reduction in TNFalpha levels in BALF for 3 days followed by LPS-stimulation measured after 6 hrs; type: functional, organism-based; procedure, shortened: as §1
[13] = tested on: BEAS-2B; assay: Cytotoxicity against human BEAS2B cells up to 50 uM; type: cell-based
Procedure, shortened: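 BEAS-2B cells pretreated with compound at graded concentrations up to 50 μM for 30 min, then incubated without LPS for 24 h; compared against a DMSO group; n = 3.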

[14] = tested on: Peritoneal macrophage; assay: Antiinflammatory activity in C57BL/6 mouse primary peritoneal macrophages assessed as inhibition of LPS-induced VCAM1 mRNA expression preincubated for 30 mins followed by LPS stimulation and measured after 6 hrs by qRT-PCR analysis; type: functional, cell-based; procedure, shortened: as §2
[15] = tested on: Peritoneal macrophage; assay: Antiinflammatory activity in C57BL/6 mouse primary peritoneal macrophages assessed as inhibition of LPS-induced TNFalpha production at 10 uM preincubated for 30 mins followed by LPS stimulation and measured after 24 hrs by sandwich ELISA relative to control; type: functional; details: C57BL/6, Peritoneal macrophage
Procedure, shortened: (§5)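 Thioglycollate-elicited mouse peritoneal macrophages in RPMI-1640/10% FBS. Compound pretreatment for 30 min (10 μM for single-point screening, graded concentrations for dose-response), then 0.5 μg/mL LPS for 24 h. TNF-α and IL-6 in culture medium measured by sandwich ELISA and normalized to total protein in cell lysates; n = 3.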

[16] = tested on: Peritoneal macrophage; assay: Antiinflammatory activity in C57BL/6 mouse primary peritoneal macrophages assessed as inhibition of LPS-induced IL-6 mRNA expression preincubated for 30 mins followed by LPS stimulation and measured after 6 hrs by qRT-PCR analysis; type: functional, cell-based; procedure, shortened: as §2
[17] = tested on: Mus musculus; assay: Antiinflammatory activity in oral dosed LPS-induced C57BL/6 mouse model of acute lung injury assessed as reduction in IL-6 mRNA expression in lung tissue after 6 hrs by qRT-PCR analysis; type: functional, organism-based; procedure, shortened: as §3
[18] = tested on: Mus musculus; assay: Antiinflammatory activity in oral dosed LPS-induced C57BL/6 mouse model of acute lung injury assessed as reduction in IL-6 levels in serum for 3 days followed by LPS-stimulation measured after 6 hrs; type: functional, organism-based; procedure, shortened: as §1
[19] = tested on: Peritoneal macrophage; assay: Antiinflammatory activity in C57BL/6 mouse primary peritoneal macrophages assessed as inhibition of LPS-induced TNFalpha mRNA expression preincubated for 30 mins followed by LPS stimulation and measured after 6 hrs by qRT-PCR analysis; type: functional, cell-based; procedure, shortened: as §2
[20] = tested on: Peritoneal macrophage; assay: Antiinflammatory activity in C57BL/6 mouse primary peritoneal macrophages assessed as inhibition of LPS-induced IL-6 production at 10 uM preincubated for 30 mins followed by LPS stimulation and measured after 24 hrs by sandwich ELISA relative to control; type: functional; details: C57BL/6, Peritoneal macrophage; procedure, shortened: as §5
[21] = tested on: Peritoneal macrophage; assay: Antiinflammatory activity in C57BL/6 mouse primary peritoneal macrophages assessed as inhibition of LPS-induced ICAM1 mRNA expression preincubated for 30 mins followed by LPS stimulation and measured after 6 hrs by qRT-PCR analysis; type: functional, cell-based; procedure, shortened: as §2
[22] = species on record: Mus musculus; assay: Inhibition of MAPK in C57BL/6 mouse primary peritoneal macrophages assessed as reduction in JNK phosphorylation at 10 uM preincubated for 30 mins followed by LPS-stimulation measured after 20 mins by Western blot analysis; procedure, shortened: as §4
[23] = tested on: Mus musculus; assay: Antiinflammatory activity in oral dosed LPS-induced C57BL/6 mouse model of acute lung injury assessed as reduction in IL-6 levels in BALF for 3 days followed by LPS-stimulation measured after 6 hrs; type: functional, organism-based; procedure, shortened: as §1
[24] = tested on: Peritoneal macrophage; assay: Antiinflammatory activity in C57BL/6 mouse primary peritoneal macrophages assessed as inhibition of LPS-induced IL-6 production preincubated for 30 mins followed by LPS stimulation and measured after 24 hrs by sandwich ELISA; type: functional, cell-based; procedure, shortened: as §5
[25] = tested on: Mus musculus; assay: Antiinflammatory activity in oral dosed LPS-induced C57BL/6 mouse model of acute lung injury assessed as reduction in TNFalpha levels in serum for 3 days followed by LPS-stimulation measured after 6 hrs; type: functional, organism-based; procedure, shortened: as §1
[26] = tested on: Peritoneal macrophage; assay: Antiinflammatory activity in C57BL/6 mouse primary peritoneal macrophages assessed as inhibition of LPS-induced TNFalpha production preincubated for 30 mins followed by LPS stimulation and measured after 24 hrs by sandwich ELISA; type: functional, cell-based; procedure, shortened: as §5
[27] = species on record: Mus musculus; assay: Inhibition of MAPK in C57BL/6 mouse primary peritoneal macrophages assessed as reduction in ERK phosphorylation at 10 uM preincubated for 30 mins followed by LPS-stimulation measured after 20 mins by Western blot analysis; procedure, shortened: as §4
[28] = tested on: Mus musculus; assay: Antiinflammatory activity in oral dosed LPS-induced C57BL/6 mouse model of acute lung injury assessed as reduction in VCAM-1 mRNA expression in lung tissue after 6 hrs by qRT-PCR analysis; type: functional, organism-based; procedure, shortened: as §3

With O=C(Nc1ccc2c(c1)CCC2)c1cc(O)c(O)c(O)c1 the Stability [1] was “Stable”, the Activity [2] was “Active” and the Activity [3] was “Active”. For the same compound, the inhibition [4] was “Dose-dependent effect”, the Activity [5] was “Active” and the Activity [6] was “Active”. The Activity [7] was “Active”, the Activity [8] was “Active” and the inhibition [9] was “Active”. For the same compound, the Activity [10] was “Active”, the Activity [11] was “Active” and the inhibition [12] was “Dose-dependent effect”. For the same compound, the Activity [13] was “Non-Toxic”, the inhibition [14] was “Dose-dependent effect” and the inhibition at 10 µM [15] was 72.2%. The inhibition [16] was “Dose-dependent effect”, the Activity [17] was “Active” and the inhibition [18] was “Dose-dependent effect”. The inhibition [19] was “Dose-dependent effect”, the inhibition at 10 µM [20] was 89% and the inhibition [21] was “Dose-dependent effect”. The inhibition [22] was “Active”, the inhibition [23] was “Dose-dependent effect” and the inhibition [24] was “Dose-dependent effect”. For the same compound, the IC50 ([24]; C57BL/6, Peritoneal macrophage) was 702 nM, the inhibition [25] was “Dose-dependent effect” and the inhibition [26] was “Dose-dependent effect”. For the same compound, the IC50 ([26]; C57BL/6, Peritoneal macrophage) was 1230 nM, the inhibition [27] was “Active” and the Activity [28] was “Active”.
